# Assay results published in ChEMBL document CHEMBL2016515, “Triazoloamides as potent γ-secretase modulators with reduced hERG liability” (Bioorg Med Chem Lett, 2012).
# Molecular target: Gamma-secretase
# Assay: Inhibition of gamma secretase-mediated amyloid beta42 production in human SH-SY5Y cells overexpressing beta-APP C-terminal SPA4CT by electrochemiluminescent analysis
# Assay type: cell-based
# Outline: (§1)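 Each compound tested in at least two independent experiments; values reported in μM.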
row,SMILES,IC50 [nM]
1,COc1cc(-c2cn([C@H]3C[C@@H](C(C)(C)C)CCN(Cc4ccccc4)C3=O)nn2)ccc1-n1cnc(C)c1,80
2,COc1cc(-c2cn([C@H]3C[C@@H](C(F)(F)F)CN(CC(F)(F)F)C3=O)nn2)ccc1-n1cnc(C)c1,290
3,COc1cc(-c2cn(CC(=O)N(C3CCCCC3)C3CCCCC3)nn2)ccc1-n1cnc(C)c1,200
4,COc1cc(-c2cn(CC(=O)N(CC(F)(F)F)c3ccc4ccccc4c3)nn2)ccc1-n1cnc(C)c1,80
5,COc1cc(-c2cn(CC(=O)N(Cc3ccccc3)CC(F)(F)F)nn2)ccc1-n1cnc(C)c1,270
6,COc1cc(-c2cn(C3CCCCNC3=O)nn2)ccc1-n1cnc(C)c1 (racemic),4420
7,COc1cc(-c2cn(CC(=O)Nc3ccc4c(c3)OC(F)(F)O4)nn2)ccc1-n1cnc(C)c1,450
8,COc1cc(-c2cn([C@H]3CC[C@H](c4ccccc4)CN(Cc4ccccc4)C3=O)nn2)ccc1-n1cnc(C)c1,80
9,COc1cc(-c2cn(C3CC([Si](C)(C)C)CCNC3=O)nn2)ccc1-n1cnc(C)c1 (racemic),330
10,COc1cc(-c2cn(CC(=O)N([C@H](C)c3ccccc3)[C@H](C)c3ccccc3)nn2)ccc1-n1cnc(C)c1,430
11,COc1cc(-c2cn([C@H]3C[C@@H](C(C)(C)C)CCN(CC(F)(F)F)C3=O)nn2)ccc1-n1cnc(C)c1,9
12,COc1cc(-c2cn(CC(=O)N(Cc3ccc(F)cc3)C3C4CC5CC(C4)CC3C5)nn2)ccc1-n1cnc(C)c1 (stereo not given),240
13,COc1cc(-c2cn(CC(=O)N(c3ccccc3)C3CCCCC3)nn2)ccc1-n1cnc(C)c1,620
14,COc1cc(-c2cn(CC(=O)N(CC(F)(F)F)c3ccc4c(c3)OC(F)(F)O4)nn2)ccc1-n1cnc(C)c1,160
15,COc1cc(-c2cn(CC(=O)N3CCC(c4nc5ccccc5o4)CC3)nn2)ccc1-n1cnc(C)c1,940
16,COc1cc(-c2cn([C@H]3C[C@@H](C(C)(C)C)CCN(CC(C)(C)C)C3=O)nn2)ccc1-n1cnc(C)c1,130
17,COc1cc(-c2cn([C@H]3C[C@@H]([Si](C)(C)C)CCN(Cc4ccccc4)C3=O)nn2)ccc1-n1cnc(C)c1,70
18,COc1cc(-c2cn([C@H]3CCCCN(CC(F)(F)F)C3=O)nn2)ccc1-n1cnc(C)c1,300

# Molecular target: Gamma-secretase
# Assay: Inhibition of gamma secretase-mediated amyloid beta40 production in human SH-SY5Y cells overexpressing beta-APP C-terminal SPA4CT by electrochemiluminescent analysis
# Assay type: cell-based
# Outline: as §1
row,SMILES,IC50 [nM]
1,COc1cc(-c2cn([C@H]3C[C@@H](C(C)(C)C)CCN(Cc4ccccc4)C3=O)nn2)ccc1-n1cnc(C)c1,420
2,COc1cc(-c2cn([C@H]3C[C@@H](C(F)(F)F)CN(CC(F)(F)F)C3=O)nn2)ccc1-n1cnc(C)c1,1910
3,COc1cc(-c2cn(CC(=O)N(C3CCCCC3)C3CCCCC3)nn2)ccc1-n1cnc(C)c1,> 10000
4,COc1cc(-c2cn(CC(=O)N(CC(F)(F)F)c3ccc4ccccc4c3)nn2)ccc1-n1cnc(C)c1,660
5,COc1cc(-c2cn(CC(=O)N(Cc3ccccc3)CC(F)(F)F)nn2)ccc1-n1cnc(C)c1,2430
6,COc1cc(-c2cn(C3CCCCNC3=O)nn2)ccc1-n1cnc(C)c1 (racemic),> 10000
7,COc1cc(-c2cn(CC(=O)Nc3ccc4c(c3)OC(F)(F)O4)nn2)ccc1-n1cnc(C)c1,2070
8,COc1cc(-c2cn([C@H]3CC[C@H](c4ccccc4)CN(Cc4ccccc4)C3=O)nn2)ccc1-n1cnc(C)c1,510
9,COc1cc(-c2cn(C3CC([Si](C)(C)C)CCNC3=O)nn2)ccc1-n1cnc(C)c1 (racemic),1230
10,COc1cc(-c2cn(CC(=O)N([C@H](C)c3ccccc3)[C@H](C)c3ccccc3)nn2)ccc1-n1cnc(C)c1,5170
11,COc1cc(-c2cn([C@H]3C[C@@H](C(C)(C)C)CCN(CC(F)(F)F)C3=O)nn2)ccc1-n1cnc(C)c1,170
12,COc1cc(-c2cn(CC(=O)N(Cc3ccc(F)cc3)C3C4CC5CC(C4)CC3C5)nn2)ccc1-n1cnc(C)c1 (stereo not given),1900
13,COc1cc(-c2cn(CC(=O)N(c3ccccc3)C3CCCCC3)nn2)ccc1-n1cnc(C)c1,8710
14,COc1cc(-c2cn(CC(=O)N(CC(F)(F)F)c3ccc4c(c3)OC(F)(F)O4)nn2)ccc1-n1cnc(C)c1,1180
15,COc1cc(-c2cn(CC(=O)N3CCC(c4nc5ccccc5o4)CC3)nn2)ccc1-n1cnc(C)c1,> 10000
16,COc1cc(-c2cn([C@H]3C[C@@H](C(C)(C)C)CCN(CC(C)(C)C)C3=O)nn2)ccc1-n1cnc(C)c1,840
17,COc1cc(-c2cn([C@H]3C[C@@H]([Si](C)(C)C)CCN(Cc4ccccc4)C3=O)nn2)ccc1-n1cnc(C)c1,440
18,COc1cc(-c2cn([C@H]3CCCCN(CC(F)(F)F)C3=O)nn2)ccc1-n1cnc(C)c1,2210

# System: not listed separately
# Assay: Inhibition of gamma-secretase-mediated notch intracellular domain cleavage in HeLa cells by luciferase reporter gene assay
# Assay type: cell-based
# Outline: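 Split-luciferase complementation: γ-secretase cleavage of NotchΔE frees NICD fused to N-terminal luciferase, which enters the nucleus and binds RBP-Jk fused to C-terminal luciferase. Total luminescence is read after adding luciferin to lysed cells. At least two independent experiments; values in μM.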
row,SMILES,IC50 [nM]
1,COc1cc(-c2cn([C@H]3C[C@@H](C(C)(C)C)CCN(Cc4ccccc4)C3=O)nn2)ccc1-n1cnc(C)c1,40100
2,COc1cc(-c2cn([C@H]3C[C@@H](C(F)(F)F)CN(CC(F)(F)F)C3=O)nn2)ccc1-n1cnc(C)c1,> 50000
3,COc1cc(-c2cn(CC(=O)N(C3CCCCC3)C3CCCCC3)nn2)ccc1-n1cnc(C)c1,9000
4,COc1cc(-c2cn(CC(=O)N(CC(F)(F)F)c3ccc4ccccc4c3)nn2)ccc1-n1cnc(C)c1,48500
5,COc1cc(-c2cn(CC(=O)N(Cc3ccccc3)CC(F)(F)F)nn2)ccc1-n1cnc(C)c1,> 40000
6,COc1cc(-c2cn(C3CCCCNC3=O)nn2)ccc1-n1cnc(C)c1 (racemic),> 50000
7,COc1cc(-c2cn(CC(=O)Nc3ccc4c(c3)OC(F)(F)O4)nn2)ccc1-n1cnc(C)c1,29600
8,COc1cc(-c2cn([C@H]3CC[C@H](c4ccccc4)CN(Cc4ccccc4)C3=O)nn2)ccc1-n1cnc(C)c1,11100
9,COc1cc(-c2cn(C3CC([Si](C)(C)C)CCNC3=O)nn2)ccc1-n1cnc(C)c1 (racemic),45300
10,COc1cc(-c2cn(CC(=O)N([C@H](C)c3ccccc3)[C@H](C)c3ccccc3)nn2)ccc1-n1cnc(C)c1,> 50000
11,COc1cc(-c2cn([C@H]3C[C@@H](C(C)(C)C)CCN(CC(F)(F)F)C3=O)nn2)ccc1-n1cnc(C)c1,24300
12,COc1cc(-c2cn(CC(=O)N(Cc3ccc(F)cc3)C3C4CC5CC(C4)CC3C5)nn2)ccc1-n1cnc(C)c1 (stereo not given),> 50000
13,COc1cc(-c2cn(CC(=O)N(CC(F)(F)F)c3ccc4c(c3)OC(F)(F)O4)nn2)ccc1-n1cnc(C)c1,38200
14,COc1cc(-c2cn(CC(=O)N3CCC(c4nc5ccccc5o4)CC3)nn2)ccc1-n1cnc(C)c1,> 50000
15,COc1cc(-c2cn([C@H]3C[C@@H](C(C)(C)C)CCN(CC(C)(C)C)C3=O)nn2)ccc1-n1cnc(C)c1,20000
16,COc1cc(-c2cn([C@H]3C[C@@H]([Si](C)(C)C)CCN(Cc4ccccc4)C3=O)nn2)ccc1-n1cnc(C)c1,10200
17,COc1cc(-c2cn([C@H]3CCCCN(CC(F)(F)F)C3=O)nn2)ccc1-n1cnc(C)c1,> 50000

# Molecular target: Voltage-gated inwardly rectifying potassium channel KCNH2 (Homo sapiens, UniProt Q12809)
# Sequence (Q12809 whole entry): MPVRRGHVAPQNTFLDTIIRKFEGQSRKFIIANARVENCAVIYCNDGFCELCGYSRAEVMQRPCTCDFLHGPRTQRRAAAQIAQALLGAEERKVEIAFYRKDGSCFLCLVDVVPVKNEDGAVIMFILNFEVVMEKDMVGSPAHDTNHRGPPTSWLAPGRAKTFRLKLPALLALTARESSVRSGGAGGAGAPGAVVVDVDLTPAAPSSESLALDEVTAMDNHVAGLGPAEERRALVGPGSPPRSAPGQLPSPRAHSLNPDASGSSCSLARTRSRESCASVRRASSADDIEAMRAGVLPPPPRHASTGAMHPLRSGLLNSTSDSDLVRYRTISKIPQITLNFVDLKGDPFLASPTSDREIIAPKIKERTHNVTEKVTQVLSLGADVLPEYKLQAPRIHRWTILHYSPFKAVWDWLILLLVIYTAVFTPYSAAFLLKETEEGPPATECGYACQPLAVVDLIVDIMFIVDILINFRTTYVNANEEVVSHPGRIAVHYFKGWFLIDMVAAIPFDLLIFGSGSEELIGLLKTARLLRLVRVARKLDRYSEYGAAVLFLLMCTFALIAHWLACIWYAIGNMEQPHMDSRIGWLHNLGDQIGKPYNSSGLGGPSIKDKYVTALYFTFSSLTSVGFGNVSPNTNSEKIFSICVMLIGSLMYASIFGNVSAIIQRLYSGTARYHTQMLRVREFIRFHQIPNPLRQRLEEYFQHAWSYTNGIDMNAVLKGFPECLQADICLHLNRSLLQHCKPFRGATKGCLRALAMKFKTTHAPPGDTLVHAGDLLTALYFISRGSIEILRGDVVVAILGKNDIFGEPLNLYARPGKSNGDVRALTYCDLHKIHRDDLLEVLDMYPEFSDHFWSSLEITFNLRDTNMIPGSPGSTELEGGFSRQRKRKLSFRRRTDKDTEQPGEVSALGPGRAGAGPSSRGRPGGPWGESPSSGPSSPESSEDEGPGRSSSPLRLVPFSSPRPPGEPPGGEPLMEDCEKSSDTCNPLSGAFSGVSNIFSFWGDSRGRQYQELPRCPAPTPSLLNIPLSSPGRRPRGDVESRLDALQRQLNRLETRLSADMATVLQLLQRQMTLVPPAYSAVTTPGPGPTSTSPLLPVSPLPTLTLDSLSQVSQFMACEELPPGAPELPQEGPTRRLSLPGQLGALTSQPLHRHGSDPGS
row,SMILES,IC50 [nM]
1,COc1cc(-c2cn(CC(=O)N(Cc3ccc(F)cc3)C3C4CC5CC(C4)CC3C5)nn2)ccc1-n1cnc(C)c1 (stereo not given),250
2,COc1cc(-c2cn(CC(=O)N3CCC(c4nc5ccccc5o4)CC3)nn2)ccc1-n1cnc(C)c1,10300
